Source: ChEMBL document CHEMBL4041470, “Isolation, Structure Elucidation, and Absolute Configuration of Highly Oxygenated Germacranolides from Carpesium cernuum” (J Nat Prod, 2016)

Experiments:
Type in all cases: functional, cell-based
HCT-116 = assay: Cytotoxicity against human HCT116 cells assessed as reduction in cell viability after 72 hrs by MTT assay; conditions: HCT-116, 72 h
Procedure, shortened: (§1)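 Human cancer cells grown in 96-well plates and exposed for 72 h at 37 °C under 5% CO2. Survival rates read by MTT assay, with doxorubicin as positive control. IC50 reported as the mean of triplicate determinations.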

A549 = assay: Cytotoxicity against human A549 cells assessed as reduction in cell viability after 72 hrs by MTT assay; conditions: A549, 72 h; procedure, shortened: as §1
MDA-MB-231 = assay: Cytotoxicity against human MDA-MB-231 cells assessed as reduction in cell viability after 72 hrs by MTT assay; conditions: MDA-MB-231, 72 h; procedure, shortened: as §1
BEL-7404 tumor cell line = assay: Cytotoxicity against human Bel7404 cells assessed as reduction in cell viability after 72 hrs by MTT assay; conditions: BEL-7404, 72 h; procedure, shortened: as §1

Compound	IC50 (HCT-116)	IC50 (A549)	IC50 (MDA-MB-231)	IC50 (BEL-7404 tumor cell line)
C=C1C(=O)O[C@H]2[C@H]1[C@H](O)[C@]1(O)O[C@@H](C[C@H]1C)C[C@](C)(O)[C@@H]2OC(=O)/C(C)=C\C	37.5 µM	> 100 µM	> 100 µM	69.6 µM
C=C1C(=O)O[C@H]2[C@H]1[C@H](O)[C@H](OC(=O)/C(C)=C\C)[C@H](C)CCC(=O)[C@](C)(O)[C@@H]2OC(=O)C(C)C	0.87 µM	12.1 µM	2.02 µM	1.8 µM
C=C1C(=O)O[C@H]2[C@H]1[C@@H](O)[C@]1(O)O[C@@H](C[C@H]1C)C[C@](C)(O)[C@@H]2OC(=O)C(C)C	> 100 µM	> 100 µM	> 100 µM	81.9 µM
C/C=C(/C)C(=O)O[C@H]1[C@@H](O)[C@@H]2[C@H](OC(=O)[C@H]2COC)[C@@H](OC(=O)C(C)C)[C@@](C)(O)C(=O)CC[C@H]1C	49.6 µM	> 100 µM	> 100 µM	71.7 µM
COc1cccc2c1C(=O)c1c(O)c3c(c(O)c1C2=O)C[C@@](O)(C(=O)CO)C[C@@H]3O[C@H]1C[C@H](N)[C@H](O)[C@H](C)O1 [DOXORUBICIN]	0.007 µM	0.015 µM	0.13 µM	0.13 µM
C=C1C(=O)O[C@H]2[C@H]1[C@H](OC(=O)C(C)C)C(=O)[C@H](C)CCC[C@](C)(O)[C@@H]2OC(=O)C(C)C	2.65 µM	29.9 µM	7.48 µM	7.32 µM
C/C=C(/C)C(=O)O[C@@H]1[C@H]2OC(=O)[C@@H](COC)[C@@H]2[C@H](O)[C@H](OC(=O)CC(C)C)[C@H](C)CCC(=O)[C@]1(C)O	71.5 µM	> 100 µM	> 100 µM	79 µM
C/C=C(/C)C(=O)O[C@H]1[C@@H](O)[C@@H]2[C@H](OC(=O)[C@H]2COC)[C@@H](OC(=O)/C(C)=C\C)[C@@](C)(O)C(=O)CC[C@H]1C (relative stereo)	36.4 µM	> 100 µM	> 100 µM	88.1 µM
C=C1C(=O)O[C@H]2[C@H]1[C@@H](O)[C@]1(O)O[C@@H](C[C@H]1C)C[C@](C)(O)[C@@H]2OC(=O)/C(C)=C\C (relative stereo)	> 100 µM	> 100 µM	> 100 µM	56.4 µM
C/C=C(/C)C(=O)O[C@H]1[C@@H](O)[C@@H]2[C@H](OC(=O)[C@H]2COC)[C@@H](OC(=O)C(C)CC)[C@@](C)(O)C(=O)CC[C@H]1C (relative stereo)	58 µM	90.4 µM	> 100 µM	62.9 µM
C=C1C(=O)O[C@H]2[C@H]1[C@H](OC(=O)/C(C)=C\C)C(=O)[C@H](C)CCC[C@](C)(O)[C@@H]2OC(=O)C(C)C (relative stereo)	5.51 µM	18.4 µM	7.53 µM	7.35 µM
